Converted amounts (≈) assume the structure as drawn.
Experiments:
Assay type in all cases: functional
Klebsiella pneumoniae = assay: Antibacterial activity against Klebsiella pneumoniae isolate by conventional agar dilution method
Procedure, shortened: (§1)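 Inoculum: 3–5 colonies suspended to 0.5 McFarland, then diluted 1000-fold to 1.5 · 10⁵ CFU/mL. Compounds dissolved in DMSO, diluted with water to stock, then serially doubled in Mueller–Hinton broth to 1000, 512, 256, 128, 64, 32, 16, 8, 4 and 2 in a 12-well series. Equal volumes of dilution and bacterial suspension were combined. DMSO-only medium served as solvent control. Sulfamethoxazole was the reference.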

Enterococcus faecium = assay: Antibacterial activity against Enterococcus faecium isolate by conventional agar dilution method; procedure, shortened: as §1
Staphylococcus aureus [1] = assay: Antibacterial activity against Staphylococcus aureus […] by conventional agar dilution method; procedure, shortened: as §1
Staphylococcus aureus [2] = assay: Antibacterial activity against Staphylococcus aureus isolate by conventional agar dilution method; procedure, shortened: as §1
Escherichia coli = assay: Antibacterial activity against Escherichia coli isolate by conventional agar dilution method; procedure, shortened: as §1
Pseudomonas aeruginosa = assay: Antibacterial activity against Pseudomonas aeruginosa ATCC 27853 by conventional agar dilution method; procedure, shortened: as §1

MIC (Klebsiella pneumoniae) [µg/mL] | MIC (Enterococcus faecium) [µg/mL] | MIC (Staphylococcus aureus [1]) [µg/mL] | MIC (Staphylococcus aureus [2]) [µg/mL] | MIC (Escherichia coli) [µg/mL] | MIC (Pseudomonas aeruginosa) [µg/mL] | SMILES
256 (≈ 980 µM) | 256 (≈ 980 µM) | 256 (≈ 980 µM) | 500 (≈ 1910 µM) | 256 (≈ 980 µM) | 256 (≈ 980 µM) | O=C(NS(=O)(=O)c1ccccc1)c1ccccc1
256 (≈ 930 µM) | 128 (≈ 465 µM) | 256 (≈ 930 µM) | 256 (≈ 930 µM) | 64 (≈ 232 µM) | 256 (≈ 930 µM) | Cc1ccc(S(=O)(=O)NC(=O)c2ccccc2)cc1
> 1000 | > 1000 | > 1000 | > 1000 | > 1000 | > 1000 | CCCCC(=O)NS(=O)(=O)c1ccccc1
500 (≈ 2200 µM) | 64 (≈ 282 µM) | 64 (≈ 282 µM) | 128 (≈ 563 µM) | 128 (≈ 563 µM) | 500 (≈ 2200 µM) | CCC(=O)NS(=O)(=O)c1ccc(C)cc1
500 (≈ 2510 µM) | 256 (≈ 1280 µM) | 500 (≈ 2510 µM) | 256 (≈ 1280 µM) | 256 (≈ 1280 µM) | 500 (≈ 2510 µM) | CS(=O)(=O)NC(=O)c1ccccc1
> 1000 | > 1000 | > 1000 | > 1000 | > 1000 | > 1000 | CCCCC(=O)NS(=O)(=O)c1ccc(C)cc1
> 1000 | > 1000 | > 1000 | > 1000 | > 1000 | > 1000 | CC(=O)NS(=O)(=O)c1ccccc1
256 (≈ 1200 µM) | 64 (≈ 300 µM) | 128 (≈ 600 µM) | 256 (≈ 1200 µM) | 256 (≈ 1200 µM) | 500 (≈ 2340 µM) | CCC(=O)NS(=O)(=O)c1ccccc1

SMILES | MIC (Klebsiella pneumoniae) [µg/mL] | MIC (Enterococcus faecium) [µg/mL] | MIC (Staphylococcus aureus [1]) [µg/mL] | MIC (Staphylococcus aureus [2]) [µg/mL] | MIC (Escherichia coli) [µg/mL] | MIC (Pseudomonas aeruginosa) [µg/mL]
Cc1cc(NS(=O)(=O)c2ccc(N)cc2)no1 [SULFAMETHOXAZOLE] | 8 (≈ 31.6 µM) | 4 (≈ 15.8 µM) | 2 (≈ 7.9 µM) | 4 (≈ 15.8 µM) | 2 (≈ 7.9 µM) | 8 (≈ 31.6 µM)
